Measurements from ChEMBL document CHEMBL5058577, “EUbOPEN Chemogenomics Library 2 (Multiplex)” (2022).
Non-standard residues stand in square brackets, D forms with d. Residues, ends and D or L forms follow the SMILES beside them.

System: HEK-293T
Test: Multiplex assay against HEK293T
Assay type: toxicity, cell-based
Conditions: human
Summary of the method: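 Live cells were stained at seeding with Hoechst33342, BioTracker Green Microtubule Cytoskeleton Dye, MitoTracker Red and Annexin V Alexa Fluor 680, then imaged on a CQ1 microscope at 37°C and 5% CO2 after compound addition. CellPathfinder machine-learning gating split cells into Hoechst high-intensity objects or normal cells. Normal cells were split into healthy, pyknosed or fragmented nuclei, and pyknosed cells into mitotic or apoptotic. Tubulin, mitochondrial-mass and membrane-permeability phenotypes are per cents of healthy-nucleus cells.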

[1] = 12 h, 1 µM, compound concentration 1 uM, replicate 1
[2] = 12 h, 1 µM, compound concentration 1 uM, replicate 2
[3] = 12 h, 10 µM, compound concentration 10 uM, replicate 1
[4] = 12 h, 10 µM, compound concentration 10 uM, replicate 2
[5] = 24 h, 1 µM, compound concentration 1 uM, replicate 1
[6] = 24 h, 1 µM, compound concentration 1 uM, replicate 2
[7] = 24 h, 10 µM, compound concentration 10 uM, replicate 1
[8] = 24 h, 10 µM, compound concentration 10 uM, replicate 2
[9] = 48 h, 1 µM, compound concentration 1 uM, replicate 1
[10] = 48 h, 1 µM, compound concentration 1 uM, replicate 2
[11] = 48 h, 10 µM, compound concentration 10 uM, replicate 1
[12] = 48 h, 10 µM, compound concentration 10 uM, replicate 2

Structure (SMILES): CC(C)C[C@@H]1NC(=O)[C@@H](C(C)C)NC(=O)[C@@H]2CCCN2C(=O)[C@@H](CC(=O)O)NC(=O)[C@@H](Cc2c[nH]c3ccccc23)NC1=O [BQ-123] (cyclo(L[dW][dD]P[dV]))
- Population Apoptotic (%) [1]: 46%
- Population Fragmented Nuclei (%) [1]: 7%
- Population Healthy Nuclei (%) [1]: 80%
- Population Hoechst High Intensity Objects (%) [1]: 4%
- Population Membrane Permeable-Phenotype (%) [1]: 0%
- Population Mitochondria Different-Phenotype (%) [1]: 39%
- Population Mitotic Cells (%) [1]: 53%
- Population Normal (%) [1]: 95%
- Population Pyknosed Nuclei (%) [1]: 11%
- Population Tubulin-Different-Phenotype (%) [1]: 32%
- Total Cell Count [1]: 376
- Population Fragmented Nuclei (%) [2]: 5%
- Population Healthy Nuclei (%) [2]: 82%
- Population Hoechst High Intensity Objects (%) [2]: 7%
- Population Mitochondria Different-Phenotype (%) [2]: 59%
- Population Normal (%) [2]: 92%
- Population Tubulin-Different-Phenotype (%) [2]: 19%
- Total Cell Count [2]: 392
- Population Apoptotic (%) [3]: 30%
- Population Fragmented Nuclei (%) [3]: 7%
- Population Healthy Nuclei (%) [3]: 78%
- Population Hoechst High Intensity Objects (%) [3]: 7%
- Population Membrane Permeable-Phenotype (%) [3]: 0%
- Population Mitochondria Different-Phenotype (%) [3]: 48%
- Population Mitotic Cells (%) [3]: 69%
- Population Normal (%) [3]: 92%
- Population Pyknosed Nuclei (%) [3]: 14%
- Population Tubulin-Different-Phenotype (%) [3]: 31%
- Total Cell Count [3]: 387
- Population Apoptotic (%) [4]: 71%
- Population Fragmented Nuclei (%) [4]: 5%
- Population Hoechst High Intensity Objects (%) [4]: 11%
- Population Mitochondria Different-Phenotype (%) [4]: 65%
- Population Mitotic Cells (%) [4]: 28%
- Population Normal (%) [4]: 88%
- Population Pyknosed Nuclei (%) [4]: 16%
- Population Tubulin-Different-Phenotype (%) [4]: 22%
- Total Cell Count [4]: 265
- Population Apoptotic (%) [5]: 26%
- Population Fragmented Nuclei (%) [5]: 10%
- Population Healthy Nuclei (%) [5]: 79%
- Population Hoechst High Intensity Objects (%) [5]: 3%
- Population Membrane Permeable-Phenotype (%) [5]: 0%
- Population Mitochondria Different-Phenotype (%) [5]: 27%
- Population Mitotic Cells (%) [5]: 73%
- Population Normal (%) [5]: 96%
- Population Pyknosed Nuclei (%) [5]: 9%
- Population Tubulin-Different-Phenotype (%) [5]: 21%
- Total Cell Count [5]: 497
- Population Apoptotic (%) [6]: 40%
- Population Fragmented Nuclei (%) [6]: 7%
- Population Healthy Nuclei (%) [6]: 82%
- Population Hoechst High Intensity Objects (%) [6]: 5%
- Population Mitochondria Different-Phenotype (%) [6]: 35%
- Population Mitotic Cells (%) [6]: 59%
- Population Normal (%) [6]: 94%
- Population Tubulin-Different-Phenotype (%) [6]: 14%
- Total Cell Count [6]: 538
- Population Apoptotic (%) [7]: 25%
- Population Fragmented Nuclei (%) [7]: 11%
- Population Healthy Nuclei (%) [7]: 77%
- Population Hoechst High Intensity Objects (%) [7]: 6%
- Population Membrane Permeable-Phenotype (%) [7]: 0%
- Population Mitochondria Different-Phenotype (%) [7]: 31%
- Population Mitotic Cells (%) [7]: 75%
- Population Normal (%) [7]: 93%
- Population Pyknosed Nuclei (%) [7]: 11%
- Population Tubulin-Different-Phenotype (%) [7]: 24%
- Total Cell Count [7]: 511
- Population Apoptotic (%) [8]: 57%
- Population Fragmented Nuclei (%) [8]: 8%
- Population Healthy Nuclei (%) [8]: 78%
- Population Hoechst High Intensity Objects (%) [8]: 7%
- Population Mitochondria Different-Phenotype (%) [8]: 50%
- Population Mitotic Cells (%) [8]: 42%
- Population Normal (%) [8]: 92%
- Population Pyknosed Nuclei (%) [8]: 12%
- Population Tubulin-Different-Phenotype (%) [8]: 18%
- Total Cell Count [8]: 302
- Population Apoptotic (%) [9]: 21%
- Population Fragmented Nuclei (%) [9]: 11%
- Population Healthy Nuclei (%) [9]: 79%
- Population Hoechst High Intensity Objects (%) [9]: 3%
- Population Membrane Permeable-Phenotype (%) [9]: 0%
- Population Mitochondria Different-Phenotype (%) [9]: 22%
- Population Mitotic Cells (%) [9]: 78%
- Population Normal (%) [9]: 96%
- Population Pyknosed Nuclei (%) [9]: 9%
- Population Tubulin-Different-Phenotype (%) [9]: 15%
- Total Cell Count [9]: 719
- Population Apoptotic (%) [10]: 24%
- Population Healthy Nuclei (%) [10]: 81%
- Population Hoechst High Intensity Objects (%) [10]: 5%
- Population Membrane Permeable-Phenotype (%) [10]: 1%
- Population Mitochondria Different-Phenotype (%) [10]: 18%
- Population Mitotic Cells (%) [10]: 75%
- Population Normal (%) [10]: 94%
- Population Pyknosed Nuclei (%) [10]: 7%
- Population Tubulin-Different-Phenotype (%) [10]: 10%
- Total Cell Count [10]: 777
- Population Apoptotic (%) [11]: 25%
- Population Fragmented Nuclei (%) [11]: 16%
- Population Healthy Nuclei (%) [11]: 77%
- Population Hoechst High Intensity Objects (%) [11]: 3%
- Population Membrane Permeable-Phenotype (%) [11]: 1%
- Population Mitochondria Different-Phenotype (%) [11]: 21%
- Population Mitotic Cells (%) [11]: 75%
- Population Normal (%) [11]: 96%
- Population Pyknosed Nuclei (%) [11]: 6%
- Population Tubulin-Different-Phenotype (%) [11]: 15%
- Total Cell Count [11]: 756
- Population Apoptotic (%) [12]: 40%
- Population Fragmented Nuclei (%) [12]: 11%
- Population Healthy Nuclei (%) [12]: 80%
- Population Membrane Permeable-Phenotype (%) [12]: 0%
- Population Mitochondria Different-Phenotype (%) [12]: 29%
- Population Mitotic Cells (%) [12]: 59%
- Population Pyknosed Nuclei (%) [12]: 8%
- Population Tubulin-Different-Phenotype (%) [12]: 16%
- Total Cell Count [12]: 477
